Measurements published in ChEMBL document CHEMBL1127046, “Antitumor agents. 3. Synthesis and biological activity of 4 beta-alkyl derivatives containing hydroxy, amino, and amido groups of 4'-O-demethyl-4-desoxypodophyllotoxin as antitumor agents” (J Med Chem, 1993).
Converted amounts (≈) assume the structure as drawn.

What was measured:
L1210 [1] = test: Increase in life span at the dose of 2.5 (mg/kg/day); type: functional, Mus musculus
P388 [2] = test: Cytotoxicity against P388 leukemia; type: functional, cell-based; conditions: Mus musculus
[3] = Inhibition of DNA topoisomerase II from rat liver measured as 50% reduction in the amount of minicircle DNA relative to the control
Tubulin = Tubulin (Bos taurus, UniProt Q6B856+Q862L2+Q862F3); test: Drug concentration needed to produce a 50% reduction of bovine brain tubulin polymerization relative to the control
L1210 [4] = test: The number of mice survived for 30 days at the dose of 40 (mg/kg/day); type: functional, Mus musculus
L1210 [5] = test: Antitumor activity in vivo expressed as the percentage increase in life span at the dose of 40 (mg/kg/day); type: functional, Mus musculus
L1210 [6] = test: The number of mice survived for 30 days at the dose of 20 (mg/kg/day); type: functional, Mus musculus
L1210 [7] = test: Antitumor activity in vivo expressed as the percentage increase in life span at the dose of 20 (mg/kg/day); type: functional, Mus musculus
ACHN = test: Inhibition of growth of renal cancer ACHN cell line; type: functional; conditions: Homo sapiens, read-out: ED50 (the source's name)
In short: (§1)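 Human tumour cell lines plated and grown 24 h in a CO2 incubator, then exposed to compound for 96 or 4 h. Cells counted by hemocytometer. IC50 is the concentration giving 50% reduction in cell number versus untreated control.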

A549 = test: Inhibition of growth of lung non-small cell carcinoma A-549 cell line; type: functional; conditions: Homo sapiens, read-out: ED50 (the source's name)
In short: (§2)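 Cells were seeded and cultured for 24 h, then exposed to drug for 96 or 4 h. Cells were counted by hemocytometer. IC50 is the concentration giving a 50% reduction in cell number relative to control.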

[8] = Inhibition of growth of colon carcinoma COLO 2-1 cell line; type: functional; conditions: Homo sapiens, read-out: ED50 (the source's name); in short: as §2
COLO 320DM = test: Inhibition of growth of colon carcinoma COLO 320DM; type: functional; conditions: Homo sapiens, read-out: ED50 (the source's name); in short: as §2
Homo sapiens = organism: Homo sapiens; test: Inhibition of growth of hepatoma HLE cell line; type: functional; conditions: read-out: ED50 (the source's name); in short: as §2
[9] = Inhibition of growth of renal cancer G-402 cell line; type: functional; conditions: Homo sapiens, read-out: ED50 (the source's name); in short: as §1
[10] = Inhibition of growth of hepatoma HLF cell line; type: functional; conditions: Homo sapiens, read-out: ED50 (the source's name); in short: as §2
L1210 [11] = test: The number of mice survived for 30 days; type: functional, Mus musculus
L1210 [12] = test: Antitumor activity in vivo expressed as the percentage increase in life span at the dose of 10 (mg/kg/day); type: functional, Mus musculus
[13] = test system: Lewis lung carcinoma cell line; test: Antitumor activity in vivo expressed as the percentage increase in life span at the dose of 4 (mg/kg/day); (p<0.001); type: functional, Mus musculus
[14] = test system: Lewis lung carcinoma cell line; test: Antitumor activity in vivo expressed as the percentage increase in life span at the dose of 7 (mg/kg/day); (p<0.001); type: functional, Mus musculus
[15] = test system: Lewis lung carcinoma cell line; test: Antitumor activity in vivo expressed as the percentage increase in life span at the dose of 12 (mg/kg/day); (p<0.001); type: functional, Mus musculus
[16] = test system: Lewis lung carcinoma cell line; test: Antitumor activity in vivo expressed as the percentage increase in life span at the dose of 2.32 (mg/kg/day); (p<0.005); type: functional, Mus musculus
[17] = test system: Lewis lung carcinoma cell line; test: Antitumor activity in vivo expressed as the percentage increase in life span at the dose of 21 (mg/kg/day); (p<0.005); type: functional, Mus musculus
[18] = test system: Lewis lung carcinoma cell line; test: Mean body weight change at the dose of 7 (mg/kg/day); type: functional, Mus musculus
In short: (§3)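 Male BDF1 mice (5 weeks) given 3.2 x 10^5 Lewis lung carcinoma cells iv on day 0, then dosed iv on days 1–5. Seven mice per group, 14 controls. Mean body weight change (g) taken from day 0 to day 6.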

[19] = test system: Lewis lung carcinoma cell line; test: Mean body weight change at the dose of 12 (mg/kg/day); type: functional, Mus musculus; in short: as §3
[20] = test system: Lewis lung carcinoma cell line; test: Mean body weight change at the dose of 2.3 (mg/kg/day); type: functional, Mus musculus; in short: as §3
[21] = test system: Lewis lung carcinoma cell line; test: Mean body weight change at the dose of 21 (mg/kg/day); type: functional, Mus musculus; in short: as §3
[22] = test system: Lewis lung carcinoma cell line; test: Mean body weight change at the dose of 4 (mg/kg/day); type: functional, Mus musculus; in short: as §3
P388 [23] = test: Increased life span at the P388 dose of 4 (mg/kg/day); type: functional, Mus musculus
In short: (§4)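 P388 leukaemia, 1 × 10^6 cells given sc to male CDF1 mice (5 weeks old) on day 0. Drug was dosed iv on days 1–5 in saline with 3.5% DMSO and 6.5% Tween 80. Groups had 7 mice; controls had 10. ILS was calculated from mean survival time of treated versus control mice, excluding 30-day survivors.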

P388 [24] = test: Increased life span at the P388 dose of 7 (mg/kg/day); type: functional, Mus musculus; in short: as §4
[25] = Inhibition of growth of lung non-small cell carcinoma PC-7 cell line; type: functional; conditions: Homo sapiens, read-out: ED50 (the source's name); in short: as §2
[26] = Inhibition of growth of lung small cell carcinoma RERF-LC-MA cell line; type: functional; conditions: Homo sapiens; read-out: ED50 (the source's name); in short: as §2
SBC-3 = test: Inhibition of growth of lung small cell carcinoma SBC-3 cell line; type: functional; conditions: Homo sapiens, read-out: ED50 (the source's name); in short: as §1
[27] = test system: Lewis lung carcinoma cell line; test: Percentage inhibition of tumor growth at the lewis lung dose of 12 (mg/kg/ day); (p<0.01); type: functional, Mus musculus
In short: (§5)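 Lewis lung carcinoma fragments (2 mm3) implanted sc into male BDF1 mice (5 weeks) on day 0. Compound given iv on days 4–8, in saline or saline with 3.5% DMSO and 6.5% Tween 80. Seven mice per group, 10 controls. Percent inhibition from mean tumour weight versus control on day 17; p<0.05, 0.01 or 0.001 versus control.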

[28] = test system: Lewis lung carcinoma cell line; test: Percentage inhibition of tumor growth at the lewis lung dose of 7 (mg/kg/day); (p<0.05); type: functional, Mus musculus; in short: as §5
P388 [29] = test: Increased life span at the P388 dose of 2.3 (mg/kg/day); type: functional, Mus musculus; in short: as §4

COc1cc([C@@H]2c3cc4c(cc3[C@@H](CCN(C)C)C3COC(=O)[C@@H]32)OCO4)cc(OC)c1O.Cl (stereo partly drawn)
ILS max (L1210 [1]): 67% | IC50 (P388 [2]): 0.06 µM | IC50 [3]: 36.7 µM | IC50 (Tubulin): > 100 µM

COc1cc([C@@H]2c3cc4c(cc3[C@@H](CCN(C)N(C)C)C3COC(=O)[C@@H]32)OCO4)cc(OC)c1O.Cl (stereo partly drawn)
Survivors (L1210 [4]): 6 | ILS max (L1210 [5]): 74% | IC50 (P388 [2]): 0.02 µM | IC50 [3]: 58.3 µM | IC50 (Tubulin): > 100 µM

CCCCCCN(C)CC[C@@H]1c2cc3c(cc2[C@@H](c2cc(OC)c(O)c(OC)c2)[C@H]2C(=O)OCC12)OCO3.Cl (stereo partly drawn)
Survivors (L1210 [6]): 6 | IC50 (P388 [2]): 0.019 µM | IC50 [3]: 61.4 µM | IC50 (Tubulin): > 167 µM | ILS max (L1210 [7]): 106%

COc1cc([C@@H]2c3cc4c(cc3[C@@H](O[C@@H]3O[C@@H]5CO[C@@H](C)O[C@H]5[C@H](O)[C@H]3O)[C@H]3COC(=O)[C@H]23)OCO4)cc(OC)c1O [ETOPOSIDE]
EC50 (ACHN): 13 µg/mL (≈ 22.1 µM) | EC50 (A549): 2.9 µg/mL (≈ 4.93 µM) | EC50 [8]: 59 µg/mL (≈ 100 µM) | EC50 (COLO 320DM): 14 µg/mL (≈ 23.8 µM) | EC50 (Homo sapiens): 1.5 µg/mL (≈ 2.55 µM) | EC50 [9]: 4.8 µg/mL (≈ 8.16 µM) | EC50 [10]: 19 µg/mL (≈ 32.3 µM) | Survivors (L1210 [11]): 3 | ILS max (L1210 [12]): 102% | ILS max [13]: 24% | ILS max [14]: 21% | ILS max [15]: 81% | ILS max [16]: 17% | ILS max [17]: 91% | bwc [18]: -0.8 g | bwc [19]: -2.6 g | bwc [20]: 0 g | bwc [21]: -3.8 g | bwc [22]: -0.4 g | IC50 (P388 [2]): 0.01 µM | ILS max (P388 [23]): 196% | ILS max (P388 [24]): 226% | EC50 [25]: 35 µg/mL (≈ 59.5 µM) | EC50 [26]: > 59 µg/mL | EC50 (SBC-3): 1.6 µg/mL (≈ 2.72 µM) | IC50 [3]: 59.2 µM | Inhibition [27]: 60% | Inhibition [28]: 39% | ILS max (P388 [29]): 151%
